# Data as given in paper PMC12248229 (PeerJ, 2025).
# Tests used:
# [1] = in vivo; format: in vivo, Sprague-Dawley (SD) rats; settings: for half-life: t1/2, rats
# [2] = system: P-gp; assay: qRT-PCR mRNA expression in rat liver and intestine after 7 days of dosing; format: in vivo; settings: after multiple doses
# Procedure, shortened: (§1)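 Rats (n = 6/group) gavaged daily for 7 days with test compound: 2.5 or 1 mg/kg in 0.5% CMC-Na, or 100 mg/kg in 0.5% CMC-Na with 5% DMSO. Liver and intestine harvested under chloral hydrate and stored at −80 °C. TRNzol RNA extraction; 1 μg RNA reverse-transcribed. qPCR: 95 °C 15 min, then 40 cycles of 95 °C 10 s/60 °C 32 s. […] reference; 2^−ΔΔCT.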
# [3] = system: patients with chronic kidney disease; settings: diverse group of patients with chronic kidney disease, ref Fauchier, Fauchier & Angoulvant, 2021, Herrington et al., 2023, Santos-Gallego et al., Wanner et al., 2016; cited from earlier work
# [4] = system: Ugt1a7; assay: qRT-PCR mRNA expression in rat liver and intestine after 7 days of dosing; format: in vivo; settings: after multiple doses
# Procedure, shortened: as §1
# [5] = cited from earlier work
# [6] = system: Oatp1b2; assay: qRT-PCR mRNA expression in rat liver after 7 days of dosing; format: in vivo; settings: after multiple doses
# Procedure, shortened: as §1
# [7] = Stability of analytes in rat plasma; format: physicochemical; settings: n = 6
# [8] = rats, coadministered with sorafenib, versus control group
# [9] = rats, empagliflozin […] after sorafenib 100 mg/kg for 7 consecutive days, n = 6
# [10] = Autosampler (15 °C) for 6 h, nominal 15 ng/mL
# [11] = Autosampler (15 °C) for 6 h, nominal 800 ng/mL
# [12] = Autosampler (15 °C) for 6 h, nominal 1,500 ng/mL
# [13] = Room temperature for 4 h, nominal 15 ng/mL
# [14] = Room temperature for 4 h, nominal 800 ng/mL
# [15] = Room temperature for 4 h, nominal 1,500 ng/mL
# [16] = Three freeze–thaw cycles (−80 °C to 25 °C), nominal 15 ng/mL
# [17] = Three freeze–thaw cycles (−80 °C to 25 °C), nominal 800 ng/mL
# [18] = Three freeze–thaw cycles (−80 °C to 25 °C), nominal 1,500 ng/mL
# [19] = −80 °C for 30 days, nominal 15 ng/mL
# [20] = −80 °C for 30 days, nominal 800 ng/mL
# [21] = −80 °C for 30 days, nominal 1,500 ng/mL
smiles,measurement,setting,value
OC[C@H]1O[C@@H](c2ccc(Cl)c(Cc3ccc(O[C@H]4CCOC4)cc3)c2)[C@H](O)[C@@H](O)[C@@H]1O [Empagliflozin],AUC(0-t),"[1]; Sprague-Dawley, rat, in vivo, po, […], AUC0–t, rats, empagliflozin […] after sorafenib 100 mg/kg for 7 consecutive days, n = 6",563 ± 110 ng·h/mL
same,AUC(0-inf),"[1]; Sprague-Dawley, rat, in vivo, po, […], AUC0–∞, rats, empagliflozin […] after sorafenib 100 mg/kg for 7 consecutive days, n = 6",586 ± 104 ng·h/mL
same,Cmax,"[1]; Sprague-Dawley, rat, in vivo, po, […], Cmax, rats, empagliflozin […] after sorafenib 100 mg/kg for 7 consecutive days, n = 6",231 ± 78.5 ng/mL
same,MRT last,"[1]; Sprague-Dawley, rat, in vivo, po, […], MRT0–t, rats, empagliflozin […] after sorafenib 100 mg/kg for 7 consecutive days, n = 6",2.86 ± 0.21 h
same,MRT inf,"[1]; Sprague-Dawley, rat, in vivo, po, […], MRT0–∞, rats, empagliflozin […] after sorafenib 100 mg/kg for 7 consecutive days, n = 6",3.44 ± 0.52 h
same,Tmax,"[1]; Sprague-Dawley, rat, in vivo, po, […], rats, empagliflozin […] after sorafenib 100 mg/kg for 7 consecutive days, n = 6",0.4 ± 0.17 h
same,Tmax,"[1]; Sprague-Dawley, rat, in vivo, po, […], rats, empagliflozin […] oral, alone, n = 6",0.28 ± 0.12 h
same,half-life,"[1]; Sprague-Dawley, rat, in vivo, po, […], empagliflozin […] after sorafenib 100 mg/kg for 7 consecutive days, n = 6",3.14 ± 1.09 h
same,half-life,"[1]; Sprague-Dawley, rat, in vivo, po, […], empagliflozin […] oral, alone, n = 6",5.03 ± 2.29 h
same,difference in Cmax of empagliflozin (higher than control),[1]; rats receiving both drugs versus control group,not statistically significant
same,decrease of Vz/F of empagliflozin,[1]; [8],50.68%
same,increase of AUC0–t of empagliflozin,[1]; [8],44.65%
same,increase of AUC0–∞ of empagliflozin,[1]; [8],30.59%
same,CLz,[1]; [9],73 ± 12.5 mL/min/kg
same,Vz,[1]; [9],20.18 ± 8.16 L/kg
same,Vz,"[1]; rats, empagliflozin […] oral, alone, n = 6",40.92 ± 16.03 L/kg
same,decrease of mRNA expression of P-gp,[2]; rat intestine,22.77%
same,decrease of mRNA expression of P-gp,[2]; rat liver,61.19%
same,lowering of the occurrence of cardiovascular death events,[3],18%
same,inhibition of mRNA expression of Ugt1a7,[4]; rat intestine,no significant inhibition
same,decrease of mRNA expression of Ugt1a7,[4]; rat liver,40.07%
same,"systemic exposure of each metabolite, of the total drug-related material","[5]; after oral administration, no reference given",less than 10%
same,time to highest levels in the body,"[5]; following a single oral dose, ref Scheen, 2014",1.0 to 2.0 h
same,dose eliminated in urine unchanged,"[5]; ref Scheen, 2014",11–19%
same,decrease of mRNA expression of Oatp1b2,[6],37.43%
same,Stability: Accuracy (RE%),[7]; [10],4.78%
same,Stability: Mean ± SD measured concentration,[7]; [10],15.72 ± 0.78 ng/mL
same,Stability: Accuracy (RE%),[7]; [11],6.63%
same,Stability: Mean ± SD measured concentration,[7]; [11],853.00 ± 50.88 ng/mL
same,Stability: Accuracy (RE%),[7]; [12],3.89%
same,Stability: Mean ± SD measured concentration,[7]; [12],"1,558.33 ± 99.48 ng/ml"
same,Stability: Accuracy (RE%),[7]; [13],−0.67%
same,Stability: Mean ± SD measured concentration,[7]; [13],14.90 ± 0.91 ng/mL
same,Stability: Accuracy (RE%),[7]; [14],4.71%
same,Stability: Mean ± SD measured concentration,[7]; [14],837.67 ± 29.62 ng/mL
same,Stability: Accuracy (RE%),[7]; [15],2.22%
same,Stability: Mean ± SD measured concentration,[7]; [15],"1,533.33 ± 37.77 ng/ml"
same,Stability: Accuracy (RE%),[7]; [16],−0.67%
same,Stability: Mean ± SD measured concentration,[7]; [16],14.90 ± 0.91 ng/mL
same,Stability: Accuracy (RE%),[7]; [17],6.65%
same,Stability: Mean ± SD measured concentration,[7]; [17],853.17 ± 38.25 ng/mL
same,Stability: Accuracy (RE%),[7]; [18],1.11%
same,Stability: Mean ± SD measured concentration,[7]; [18],"1,516.67 ± 97.50 ng/ml"
same,Stability: Accuracy (RE%),[7]; [19],1.56%
same,Stability: Mean ± SD measured concentration,[7]; [19],15.23 ± 1.43 ng/mL
same,Stability: Accuracy (RE%),[7]; [20],4.15%
same,Stability: Mean ± SD measured concentration,[7]; [20],833.17 ± 38.43 ng/mL
same,Stability: Accuracy (RE%),[7]; [21],−1.78%
same,Stability: Mean ± SD measured concentration,[7]; [21],"1,473.33 ± 93.31 ng/ml"
